The text below walks through data of ChEMBL document CHEMBL1138512, “A class of 2,4-bisanilinopyrimidine Aurora A inhibitors with unusually high selectivity against Aurora B” (J Med Chem, 2009).

A value given as a limit tells only on which side of the number the result lay.

The target in assay [1] is Receptor-type tyrosine-protein kinase FLT3 (Homo sapiens) (UniProt P36888). In words: Inhibition of human Flt3 at 1 uM assessed as residual enzyme activity.
The target in assay [2] is RAC-alpha serine/threonine-protein kinase (Homo sapiens) (UniProt P31749). The experiment in a line: Inhibition of human PKBalpha at 1 uM assessed as residual enzyme activity.
The target of assay [3] is T1, Aurora kinase B (Homo sapiens, UniProt Q96GD4). The experiment in a line: Inhibition of Aurora B in human HCT116 cells assessed as complete loss of phospho-histone H3 staining by immunofluorescence assay.
For assay [4], the target named is Casein kinase II (Homo sapiens) (UniProt P67870+P68400+P19784). In words: Inhibition of human CK2 at 1 uM assessed as residual enzyme activity. It is filed as protein-complex assay.
Assay [5] concerns the target Platelet-derived growth factor receptor beta (Homo sapiens) (UniProt P09619). In words: Inhibition of human PDGFRbeta at 1 uM assessed as residual enzyme activity.
The target of assay [6] is Ribosomal protein S6 kinase beta-1 (Homo sapiens) (UniProt P23443). The experiment in a line: Inhibition of human p70S6K at 1 uM assessed as residual enzyme activity.
The target in assay [7] is Insulin receptor (Homo sapiens) (UniProt P06213). The experiment in a line: Inhibition of human insulin receptor at 1 uM assessed as residual enzyme activity.
The target in assay [8] is T2, Cyclin-dependent kinase 2 (Homo sapiens, UniProt P24941). In words: Inhibition of human CDK2/cyclin E at 1 uM assessed as residual enzyme activity.
In assay [9] the target is Hepatocyte growth factor receptor (Homo sapiens) (UniProt P08581). The experiment in a line: Inhibition of human Met at 1 uM assessed as residual enzyme activity.
For assay [10], the target named is Epidermal growth factor receptor (Homo sapiens) (UniProt P00533). In words: Inhibition of human EGFR at 1 uM assessed as residual enzyme activity.
Assay [11] addresses Fibroblast growth factor receptor 3 (Homo sapiens) (UniProt P22607). In words: Inhibition of human FGFR3 at 1 uM assessed as residual enzyme activity.
The target of assay [12] is T1, Aurora kinase B. In words: Inhibition of Aurora B in human HT29 cells assessed as complete loss of phospho-histone H3 staining by immunofluorescence assay. It is filed as cell-based, HT-29. An outline of the steps: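 Immunofluorescence for phospho-S10 histone H3 in HCT116 or HT29 cells, scored visually. Value taken as the lowest inhibitor concentration giving complete loss of staining, so it lies above the IC50. Units µM.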

The target of assay [13] is Mitogen-activated protein kinase 8 (Homo sapiens) (UniProt P45983). In words: Inhibition of human JNK1alpha1 at 1 uM assessed as residual enzyme activity.
The target of assay [14] is Tyrosine-protein kinase ABL2 (Mus musculus) (UniProt Q4JIM5). The experiment in a line: Inhibition of mouse ARG at 1 uM assessed as residual enzyme activity.
The next assay is filed under the species Homo sapiens. In words: Inhibition of human PKA at 1 uM assessed as residual enzyme activity.
In assay [15] the target is Serine/threonine-protein kinase Chk1 (Homo sapiens) (UniProt O14757). In words: Inhibition of human CHK1 at 1 uM assessed as residual enzyme activity.
In assay [16] the target is Ephrin type-B receptor 2 (Homo sapiens) (UniProt P29323). The experiment in a line: Inhibition of human EphB2 at 1 uM assessed as residual enzyme activity.
Assay [17] deals with Glycogen synthase kinase-3 beta (Homo sapiens) (UniProt P49841). In words: Inhibition of human GSK3-beta at 1 uM assessed as residual enzyme activity.
The target in assay [18] is Aurora kinase A (Homo sapiens) (UniProt O14965). In words: Inhibition of human Aurora A at 1 uM assessed as residual enzyme activity.
Assay [19] concerns the target Dual specificity mitogen-activated protein kinase kinase 1 (Homo sapiens) (UniProt Q02750). The experiment in a line: Inhibition of human MEK1 at 1 uM assessed as residual enzyme activity.
Assay [20] concerns the target BDNF/NT-3 growth factors receptor (Homo sapiens) (UniProt Q16620). The experiment in a line: Inhibition of human TrkB at 1 uM assessed as residual enzyme activity.
Assay [21] deals with T3, Aurora kinase A (Homo sapiens, UniProt O14965).
T3 sequence (O14965 whole entry): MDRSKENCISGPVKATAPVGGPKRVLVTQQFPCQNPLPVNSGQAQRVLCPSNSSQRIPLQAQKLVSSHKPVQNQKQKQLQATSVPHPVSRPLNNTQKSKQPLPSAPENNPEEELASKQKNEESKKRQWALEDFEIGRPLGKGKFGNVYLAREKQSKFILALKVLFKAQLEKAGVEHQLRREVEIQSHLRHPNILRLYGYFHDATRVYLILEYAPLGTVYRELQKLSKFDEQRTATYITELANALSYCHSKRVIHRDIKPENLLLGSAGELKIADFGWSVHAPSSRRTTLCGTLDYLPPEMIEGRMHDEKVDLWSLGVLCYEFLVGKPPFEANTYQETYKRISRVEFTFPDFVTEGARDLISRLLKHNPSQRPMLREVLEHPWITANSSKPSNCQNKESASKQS
The experiment in a line: Inhibition of N-terminal flag-tagged Aurora A expressed in Escherichia coli BL21-DE3 by ELISA.

Assay [22] deals with T3, Aurora kinase A. In words: Inhibition of Aurora A in human HCT116 cells assessed as complete loss of phospho-Aurora A staining in centrosomes by immunofluorescence assay. Type of assay: cell-based, HCT-116.
In assay [23] the target is Tyrosine-protein kinase receptor UFO (Homo sapiens) (UniProt P30530). The experiment in a line: Inhibition of human Axl at 1 uM assessed as residual enzyme activity.
Assay [24] concerns the target RAC-beta serine/threonine-protein kinase (Homo sapiens) (UniProt P31751). The experiment in a line: Inhibition of human PKBbeta at 1 uM assessed as residual enzyme activity.
Assay [25] has as its target T2, Cyclin-dependent kinase 2. The experiment in a line: Inhibition of CDK2/cyclin A.
The next assay relates to HT-29. The experiment in a line: Antiproliferative activity against human HT-29 cells after 4 days by celltiter assay. Type of assay: functional, cell-based. To be noted: HT-29, 96 h.
The test system of another assay is HCT-116. The experiment in a line: Antiproliferative activity against human HCT116 cells after 4 days by celltiter assay. Type of assay: functional, cell-based. To be noted: HCT-116, 96 h.
The target of assay [26] is Tyrosine-protein kinase CSK (Homo sapiens) (UniProt P41240). In words: Inhibition of human CSK at 1 uM assessed as residual enzyme activity.
Assay [27] addresses RAF proto-oncogene serine/threonine-protein kinase (Homo sapiens) (UniProt P04049). In words: Inhibition of human c-RAF at 1 uM assessed as residual enzyme activity.
Assay [28] addresses Proto-oncogene tyrosine-protein kinase Src (Homo sapiens) (UniProt P12931). The experiment in a line: Inhibition of human c-SRC at 1 uM assessed as residual enzyme activity.
Assay [29] has as its target Tyrosine-protein kinase ZAP-70 (Homo sapiens) (UniProt P43403). In words: Inhibition of human ZAP-70 at 1 uM assessed as residual enzyme activity.
Assay [30] concerns the target RAC-gamma serine/threonine-protein kinase (Homo sapiens) (UniProt Q9Y243). In words: Inhibition of human PKBgamma at 1 uM assessed as residual enzyme activity.
For assay [31], the target named is Tyrosine-protein kinase ABL1 (Mus musculus) (UniProt P00520). In words: Inhibition of mouse ABL at 1 uM assessed as residual enzyme activity.
Assay [32] addresses Cyclin-dependent kinase 1/cyclin B1 (Homo sapiens) (UniProt P06493+P14635). In words: Inhibition of human CDK1/cyclin B at 1 uM assessed as residual enzyme activity.
In assay [33] the target is Proto-oncogene tyrosine-protein kinase receptor Ret (Homo sapiens) (UniProt P07949). The experiment in a line: Inhibition of human Ret at 1 uM assessed as residual enzyme activity.
Assay [34] has as its target T1, Aurora kinase B. The experiment in a line: Inhibition of N-terminal flag-tagged Aurora B expressed in Escherichia coli BL21-DE3 by ELISA.
For assay [35], the target named is Tyrosine-protein kinase Lck (Homo sapiens) (UniProt P06239). In words: Inhibition of human Lck at 1 uM assessed as residual enzyme activity.
In assay [36] the target is Aurora kinase B (Homo sapiens, UniProt Q96GD4, E161T). The experiment in a line: Inhibition of N-terminal flag-tagged Aurora B E161T mutant expressed in Escherichia coli BL21-DE3.
Assay [37] concerns the target Aurora kinase A (Homo sapiens, UniProt O14965, T217E). In words: Inhibition of N-terminal flag-tagged Aurora A T217E mutant expressed in Escherichia coli BL21-DE3.

T1 sequence (Q96GD4 whole entry): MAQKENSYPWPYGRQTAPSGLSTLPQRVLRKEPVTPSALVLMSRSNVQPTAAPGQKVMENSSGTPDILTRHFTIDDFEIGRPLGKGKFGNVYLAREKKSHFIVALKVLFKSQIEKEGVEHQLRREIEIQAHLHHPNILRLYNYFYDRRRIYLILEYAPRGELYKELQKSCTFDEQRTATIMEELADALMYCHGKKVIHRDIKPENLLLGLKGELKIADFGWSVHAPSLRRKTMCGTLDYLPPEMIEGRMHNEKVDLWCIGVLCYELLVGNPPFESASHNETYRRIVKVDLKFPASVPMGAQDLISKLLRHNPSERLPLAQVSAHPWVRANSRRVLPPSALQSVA
Chain of Aurora kinase A (Homo sapiens, UniProt O14965, T217E) (O14965 whole entry I57V/T217E): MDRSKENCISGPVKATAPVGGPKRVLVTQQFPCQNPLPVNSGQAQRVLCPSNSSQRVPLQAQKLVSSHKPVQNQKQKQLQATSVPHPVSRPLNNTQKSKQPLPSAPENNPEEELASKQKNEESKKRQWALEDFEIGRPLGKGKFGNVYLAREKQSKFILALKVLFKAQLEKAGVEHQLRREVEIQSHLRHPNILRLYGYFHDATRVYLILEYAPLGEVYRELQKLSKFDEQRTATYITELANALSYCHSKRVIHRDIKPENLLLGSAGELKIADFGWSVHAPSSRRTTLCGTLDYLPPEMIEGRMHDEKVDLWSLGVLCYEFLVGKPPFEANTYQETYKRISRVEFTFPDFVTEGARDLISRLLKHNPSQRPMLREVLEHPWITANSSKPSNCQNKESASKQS
Chain of BDNF/NT-3 growth factors receptor (Homo sapiens) (Q16620 32-822 limits assumed): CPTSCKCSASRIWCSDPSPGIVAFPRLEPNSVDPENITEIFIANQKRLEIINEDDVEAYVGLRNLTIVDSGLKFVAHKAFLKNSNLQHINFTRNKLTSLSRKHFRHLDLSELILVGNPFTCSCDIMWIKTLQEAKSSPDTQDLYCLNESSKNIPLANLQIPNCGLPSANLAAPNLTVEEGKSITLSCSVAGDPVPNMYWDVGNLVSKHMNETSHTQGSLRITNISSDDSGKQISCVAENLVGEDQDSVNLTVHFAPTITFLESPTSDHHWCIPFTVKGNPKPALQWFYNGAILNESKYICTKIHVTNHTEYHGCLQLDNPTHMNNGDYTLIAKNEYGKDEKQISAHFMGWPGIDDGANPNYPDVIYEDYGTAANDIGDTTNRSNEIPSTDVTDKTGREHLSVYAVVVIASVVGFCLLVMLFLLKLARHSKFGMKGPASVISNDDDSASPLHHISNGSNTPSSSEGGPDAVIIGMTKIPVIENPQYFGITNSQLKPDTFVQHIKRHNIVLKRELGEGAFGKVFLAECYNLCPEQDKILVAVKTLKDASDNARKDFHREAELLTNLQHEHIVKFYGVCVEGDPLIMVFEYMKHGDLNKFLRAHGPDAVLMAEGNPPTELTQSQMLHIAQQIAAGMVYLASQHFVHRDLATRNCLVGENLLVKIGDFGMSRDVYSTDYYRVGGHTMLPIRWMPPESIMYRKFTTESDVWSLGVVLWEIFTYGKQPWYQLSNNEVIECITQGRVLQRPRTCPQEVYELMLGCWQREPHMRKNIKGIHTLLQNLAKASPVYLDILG
Chain of Cyclin-dependent kinase 1/cyclin B1 (Homo sapiens) (P06493 whole entry, looked up): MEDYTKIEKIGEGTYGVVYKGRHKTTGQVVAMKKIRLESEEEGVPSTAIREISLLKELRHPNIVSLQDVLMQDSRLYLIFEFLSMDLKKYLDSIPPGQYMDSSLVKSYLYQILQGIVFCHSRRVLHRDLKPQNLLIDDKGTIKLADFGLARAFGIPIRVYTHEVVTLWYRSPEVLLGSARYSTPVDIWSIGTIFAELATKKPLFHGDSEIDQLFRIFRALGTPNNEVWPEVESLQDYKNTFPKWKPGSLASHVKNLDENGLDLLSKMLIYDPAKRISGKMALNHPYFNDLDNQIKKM
Chain of Cyclin-dependent kinase 1/cyclin B1 (Homo sapiens) (P14635 whole entry, looked up): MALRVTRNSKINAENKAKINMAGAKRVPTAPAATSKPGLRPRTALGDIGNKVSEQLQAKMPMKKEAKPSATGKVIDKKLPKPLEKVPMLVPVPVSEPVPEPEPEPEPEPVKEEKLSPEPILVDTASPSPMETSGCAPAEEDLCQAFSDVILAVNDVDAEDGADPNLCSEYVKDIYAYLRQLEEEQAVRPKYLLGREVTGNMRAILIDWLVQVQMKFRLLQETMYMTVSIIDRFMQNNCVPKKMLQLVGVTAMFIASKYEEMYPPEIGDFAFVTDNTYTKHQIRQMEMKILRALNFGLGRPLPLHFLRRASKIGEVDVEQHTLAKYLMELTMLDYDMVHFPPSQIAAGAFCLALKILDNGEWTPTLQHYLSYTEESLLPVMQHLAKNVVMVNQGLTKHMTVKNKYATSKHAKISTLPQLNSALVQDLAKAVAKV
Chain of Fibroblast growth factor receptor 3 (Homo sapiens) (P22607 23-806 limits assumed): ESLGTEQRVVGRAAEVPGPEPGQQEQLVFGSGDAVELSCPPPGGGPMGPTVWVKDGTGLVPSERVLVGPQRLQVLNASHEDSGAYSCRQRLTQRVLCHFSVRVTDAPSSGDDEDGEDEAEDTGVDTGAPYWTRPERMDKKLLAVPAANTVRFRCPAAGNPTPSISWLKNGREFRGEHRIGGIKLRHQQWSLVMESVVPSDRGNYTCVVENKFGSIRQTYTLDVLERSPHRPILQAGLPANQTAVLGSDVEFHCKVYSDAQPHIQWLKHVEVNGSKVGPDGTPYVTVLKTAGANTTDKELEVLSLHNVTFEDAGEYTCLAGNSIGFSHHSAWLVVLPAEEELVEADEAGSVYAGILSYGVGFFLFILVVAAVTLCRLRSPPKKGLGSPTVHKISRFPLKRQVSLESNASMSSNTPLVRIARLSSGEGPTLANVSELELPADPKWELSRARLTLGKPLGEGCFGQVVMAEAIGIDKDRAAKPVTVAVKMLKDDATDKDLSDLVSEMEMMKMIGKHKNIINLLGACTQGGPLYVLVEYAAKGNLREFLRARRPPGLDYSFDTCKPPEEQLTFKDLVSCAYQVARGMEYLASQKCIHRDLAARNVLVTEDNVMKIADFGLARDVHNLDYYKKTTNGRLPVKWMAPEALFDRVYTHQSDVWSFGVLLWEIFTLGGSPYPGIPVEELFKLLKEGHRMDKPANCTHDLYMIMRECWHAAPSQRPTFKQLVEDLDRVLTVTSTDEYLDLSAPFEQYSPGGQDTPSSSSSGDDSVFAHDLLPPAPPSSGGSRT
Chain of Platelet-derived growth factor receptor beta (Homo sapiens) (P09619 whole entry): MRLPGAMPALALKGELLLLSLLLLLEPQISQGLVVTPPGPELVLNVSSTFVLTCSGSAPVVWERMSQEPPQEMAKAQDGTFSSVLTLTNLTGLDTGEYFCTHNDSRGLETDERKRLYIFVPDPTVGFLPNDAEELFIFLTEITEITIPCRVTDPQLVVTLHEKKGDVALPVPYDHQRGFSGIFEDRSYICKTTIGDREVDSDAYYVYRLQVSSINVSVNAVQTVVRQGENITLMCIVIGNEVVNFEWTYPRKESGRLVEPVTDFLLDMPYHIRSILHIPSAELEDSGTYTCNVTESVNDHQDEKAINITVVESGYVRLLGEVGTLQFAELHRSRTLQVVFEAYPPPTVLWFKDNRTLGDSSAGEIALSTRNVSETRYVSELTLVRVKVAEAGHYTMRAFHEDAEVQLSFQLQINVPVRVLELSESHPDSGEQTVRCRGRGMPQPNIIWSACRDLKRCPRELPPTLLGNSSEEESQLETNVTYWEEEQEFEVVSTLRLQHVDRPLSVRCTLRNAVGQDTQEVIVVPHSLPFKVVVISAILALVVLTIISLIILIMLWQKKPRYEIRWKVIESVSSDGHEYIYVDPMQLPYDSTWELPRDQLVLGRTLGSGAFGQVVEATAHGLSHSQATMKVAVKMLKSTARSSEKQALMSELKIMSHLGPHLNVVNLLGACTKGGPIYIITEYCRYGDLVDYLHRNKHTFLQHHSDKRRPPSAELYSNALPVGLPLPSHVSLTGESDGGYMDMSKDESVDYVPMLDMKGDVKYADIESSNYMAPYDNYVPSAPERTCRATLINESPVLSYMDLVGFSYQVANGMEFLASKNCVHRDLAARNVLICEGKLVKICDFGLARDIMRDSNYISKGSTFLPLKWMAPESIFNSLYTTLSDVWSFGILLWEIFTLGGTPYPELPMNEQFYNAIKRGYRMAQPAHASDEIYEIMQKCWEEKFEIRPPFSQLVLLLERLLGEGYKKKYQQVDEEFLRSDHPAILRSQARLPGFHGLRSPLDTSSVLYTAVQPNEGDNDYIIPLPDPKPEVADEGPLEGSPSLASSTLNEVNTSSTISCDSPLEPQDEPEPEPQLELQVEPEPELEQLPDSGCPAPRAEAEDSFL
Chain of Tyrosine-protein kinase receptor UFO (Homo sapiens) (P30530 whole entry): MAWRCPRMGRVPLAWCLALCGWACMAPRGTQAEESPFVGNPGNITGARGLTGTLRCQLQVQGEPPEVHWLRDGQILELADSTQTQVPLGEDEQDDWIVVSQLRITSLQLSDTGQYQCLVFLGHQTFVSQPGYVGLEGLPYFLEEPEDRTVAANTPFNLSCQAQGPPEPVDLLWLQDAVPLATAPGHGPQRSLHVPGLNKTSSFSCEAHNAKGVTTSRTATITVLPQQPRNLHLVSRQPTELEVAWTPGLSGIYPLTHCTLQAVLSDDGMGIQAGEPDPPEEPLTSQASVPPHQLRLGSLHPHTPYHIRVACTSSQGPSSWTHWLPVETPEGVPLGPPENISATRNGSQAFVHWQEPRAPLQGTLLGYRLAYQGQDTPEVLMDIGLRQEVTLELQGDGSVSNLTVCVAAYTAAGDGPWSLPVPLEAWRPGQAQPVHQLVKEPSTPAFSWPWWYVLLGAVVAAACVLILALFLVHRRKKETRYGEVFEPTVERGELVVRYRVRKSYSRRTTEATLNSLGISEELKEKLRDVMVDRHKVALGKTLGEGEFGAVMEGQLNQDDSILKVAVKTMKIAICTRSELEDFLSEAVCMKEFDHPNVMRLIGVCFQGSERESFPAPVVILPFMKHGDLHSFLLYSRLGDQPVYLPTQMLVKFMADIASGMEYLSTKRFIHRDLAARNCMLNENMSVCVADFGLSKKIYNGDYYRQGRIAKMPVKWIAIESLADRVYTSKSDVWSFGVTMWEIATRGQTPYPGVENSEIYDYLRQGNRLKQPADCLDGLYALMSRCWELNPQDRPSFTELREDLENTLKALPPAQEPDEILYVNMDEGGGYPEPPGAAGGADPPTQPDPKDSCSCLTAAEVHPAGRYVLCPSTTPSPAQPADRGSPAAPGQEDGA

For the compound `O=C(Nc1ccccc1Cl)c1ccc(Nc2nc(Nc3ccc(O)cc3)ncc2F)cc1`, the Activity in assay [1] was 6%; in [2] it was 96%; in assay [4], 88%; in assay [5], 111%; in assay [6], 25%; in assay [7] it was 102%. Further, the Activity in assay [8] was found to be 44%; in assay [9], 57%; in assay [10] it was 54%; in assay [11], 40%; in assay [13], 31%; in assay [14] it was 57%. The Activity in the assay filed under Homo sapiens is 87%; in assay [15] it was 82%; in [16], 104%; in assay [17], 90%; in [18], 1%; in assay [19] it was 103%. Moreover, the Activity stood at 76% in [20]; 54% in assay [23]; 103% in assay [24]; 100% in assay [26]; 64% in [27]; 66% in assay [28]. The Activity in [29] was found to be 100%; in [30] it was 91%; in [31], 76%; in [32], 60%; in assay [33] it was 7%; in assay [35], 42%. For the same compound, the IC50 (in general, the concentration needed to halve the response being measured) is more than 25000 nM on Aurora kinase B [3]; more than 30000 nM on Aurora kinase B [12]; 10 nM on Aurora kinase A [21]; 5000 nM at Aurora kinase A [22]; 3200 nM in assay [25]; 17000 nM with HT-29. The IC50 in the assay with HCT-116 was found to be 870 nM; at Aurora kinase B [34] it was 1900 nM.
Turning to `CCN1CCN(C(=O)Cc2ccc(Nc3ncc(F)c(Nc4ccc(C(=O)Nc5ccccc5Cl)cc4)n3)cc2)CC1`, the IC50 on Aurora kinase B [3] was more than 50000 nM; at Aurora kinase B [12], more than 27000 nM; against Aurora kinase B [36], 55 nM; against Aurora kinase A [37], 2000 nM; at Aurora kinase A [21], 3.4 nM; on Aurora kinase A [22] it was 2500 nM. The IC50 is more than 16000 nM in [25], 2900 nM in the assay with HT-29, 190 nM in the assay with HCT-116 and 3400 nM at Aurora kinase B [34].
